Results published in ChEMBL document CHEMBL1140872, “Discovery of a potent and selective inhibitor for human carbonyl reductase 1 from propionate scanning applied to the macrolide zearalenone” (Bioorg Med Chem, 2009).

Assays:
[1] = biological target: T1, Cyclin-G-associated kinase (Homo sapiens) (UniProt O14976); assay: Binding affinity to human recombinant GAK expressed in Escherichia coli assessed as thermal shift by differential scanning fluorimetry
T1 sequence (whole entry): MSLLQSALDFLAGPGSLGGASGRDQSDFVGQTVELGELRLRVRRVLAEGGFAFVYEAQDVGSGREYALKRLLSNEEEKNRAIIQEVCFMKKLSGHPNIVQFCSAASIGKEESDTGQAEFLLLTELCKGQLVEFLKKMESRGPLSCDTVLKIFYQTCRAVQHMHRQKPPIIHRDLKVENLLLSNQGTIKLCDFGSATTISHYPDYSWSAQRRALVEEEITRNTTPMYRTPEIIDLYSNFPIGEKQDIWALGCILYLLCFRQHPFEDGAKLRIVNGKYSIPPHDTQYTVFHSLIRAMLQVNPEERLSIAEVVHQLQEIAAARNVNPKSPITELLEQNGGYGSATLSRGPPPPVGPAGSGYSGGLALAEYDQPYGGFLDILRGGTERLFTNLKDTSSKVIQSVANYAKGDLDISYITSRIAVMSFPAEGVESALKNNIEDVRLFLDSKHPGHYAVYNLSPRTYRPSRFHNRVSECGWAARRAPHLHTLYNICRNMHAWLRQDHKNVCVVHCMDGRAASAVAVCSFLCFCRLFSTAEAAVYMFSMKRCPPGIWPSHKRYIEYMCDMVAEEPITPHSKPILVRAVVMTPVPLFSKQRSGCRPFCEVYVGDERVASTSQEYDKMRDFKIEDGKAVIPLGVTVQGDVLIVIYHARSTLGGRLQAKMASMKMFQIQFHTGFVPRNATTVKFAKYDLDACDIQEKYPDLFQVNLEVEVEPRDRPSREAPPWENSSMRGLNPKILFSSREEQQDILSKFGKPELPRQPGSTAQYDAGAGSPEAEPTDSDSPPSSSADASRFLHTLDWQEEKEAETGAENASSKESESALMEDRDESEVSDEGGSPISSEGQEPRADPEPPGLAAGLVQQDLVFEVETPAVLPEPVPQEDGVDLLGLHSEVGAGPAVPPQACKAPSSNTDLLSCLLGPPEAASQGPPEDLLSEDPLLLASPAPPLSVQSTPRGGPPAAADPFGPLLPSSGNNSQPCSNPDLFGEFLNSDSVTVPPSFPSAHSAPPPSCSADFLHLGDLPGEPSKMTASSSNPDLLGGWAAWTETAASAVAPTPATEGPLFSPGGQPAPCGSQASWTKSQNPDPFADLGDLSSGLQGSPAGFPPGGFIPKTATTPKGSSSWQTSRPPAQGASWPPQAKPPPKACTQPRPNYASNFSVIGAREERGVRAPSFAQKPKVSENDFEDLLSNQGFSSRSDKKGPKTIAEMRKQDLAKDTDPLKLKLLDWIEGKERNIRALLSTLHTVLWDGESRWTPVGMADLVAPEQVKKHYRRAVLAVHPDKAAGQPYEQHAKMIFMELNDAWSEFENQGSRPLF
Procedure, shortened: (§1)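 Thermal-shift (DSF) binding assay with purified recombinant catalytic domains or proteins carrying an N- or C-terminal His6 tag or GST fusion. Purity was >95% by SDS/PAGE and identity was confirmed by MS. Protein was at 2 µM final in 10 mM HEPES pH 7.5 and 150 mM NaCl. Tm shift is reported, with 2 °C as the threshold for binding.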

[2] = biological target: Serine/threonine-protein kinase pim-2 (Homo sapiens) (UniProt Q9P1W9); assay: Binding affinity to human recombinant PIM2 expressed in Escherichia coli assessed as thermal shift by differential scanning fluorimetry; procedure, shortened: as §1
Serine/threonine-protein kinase pim-2 (Homo sapiens), sequence (Q9P1W9 whole entry, looked up): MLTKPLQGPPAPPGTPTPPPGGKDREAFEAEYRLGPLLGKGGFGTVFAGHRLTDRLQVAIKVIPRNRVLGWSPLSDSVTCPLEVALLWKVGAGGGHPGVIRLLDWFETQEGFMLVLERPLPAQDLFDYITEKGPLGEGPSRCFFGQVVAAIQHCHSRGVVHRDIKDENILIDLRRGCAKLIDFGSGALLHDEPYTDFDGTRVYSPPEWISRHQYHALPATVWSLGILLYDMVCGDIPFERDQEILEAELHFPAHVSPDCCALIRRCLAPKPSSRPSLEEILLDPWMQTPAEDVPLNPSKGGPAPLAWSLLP

[3] = biological target: T2, Mitogen-activated protein kinase kinase kinase 5 (Homo sapiens) (UniProt Q99683); assay: Binding affinity to human recombinant MAP3K5 expressed in Escherichia coli assessed as thermal shift by differential scanning fluorimetry; procedure, shortened: as §1
T2 sequence (whole entry): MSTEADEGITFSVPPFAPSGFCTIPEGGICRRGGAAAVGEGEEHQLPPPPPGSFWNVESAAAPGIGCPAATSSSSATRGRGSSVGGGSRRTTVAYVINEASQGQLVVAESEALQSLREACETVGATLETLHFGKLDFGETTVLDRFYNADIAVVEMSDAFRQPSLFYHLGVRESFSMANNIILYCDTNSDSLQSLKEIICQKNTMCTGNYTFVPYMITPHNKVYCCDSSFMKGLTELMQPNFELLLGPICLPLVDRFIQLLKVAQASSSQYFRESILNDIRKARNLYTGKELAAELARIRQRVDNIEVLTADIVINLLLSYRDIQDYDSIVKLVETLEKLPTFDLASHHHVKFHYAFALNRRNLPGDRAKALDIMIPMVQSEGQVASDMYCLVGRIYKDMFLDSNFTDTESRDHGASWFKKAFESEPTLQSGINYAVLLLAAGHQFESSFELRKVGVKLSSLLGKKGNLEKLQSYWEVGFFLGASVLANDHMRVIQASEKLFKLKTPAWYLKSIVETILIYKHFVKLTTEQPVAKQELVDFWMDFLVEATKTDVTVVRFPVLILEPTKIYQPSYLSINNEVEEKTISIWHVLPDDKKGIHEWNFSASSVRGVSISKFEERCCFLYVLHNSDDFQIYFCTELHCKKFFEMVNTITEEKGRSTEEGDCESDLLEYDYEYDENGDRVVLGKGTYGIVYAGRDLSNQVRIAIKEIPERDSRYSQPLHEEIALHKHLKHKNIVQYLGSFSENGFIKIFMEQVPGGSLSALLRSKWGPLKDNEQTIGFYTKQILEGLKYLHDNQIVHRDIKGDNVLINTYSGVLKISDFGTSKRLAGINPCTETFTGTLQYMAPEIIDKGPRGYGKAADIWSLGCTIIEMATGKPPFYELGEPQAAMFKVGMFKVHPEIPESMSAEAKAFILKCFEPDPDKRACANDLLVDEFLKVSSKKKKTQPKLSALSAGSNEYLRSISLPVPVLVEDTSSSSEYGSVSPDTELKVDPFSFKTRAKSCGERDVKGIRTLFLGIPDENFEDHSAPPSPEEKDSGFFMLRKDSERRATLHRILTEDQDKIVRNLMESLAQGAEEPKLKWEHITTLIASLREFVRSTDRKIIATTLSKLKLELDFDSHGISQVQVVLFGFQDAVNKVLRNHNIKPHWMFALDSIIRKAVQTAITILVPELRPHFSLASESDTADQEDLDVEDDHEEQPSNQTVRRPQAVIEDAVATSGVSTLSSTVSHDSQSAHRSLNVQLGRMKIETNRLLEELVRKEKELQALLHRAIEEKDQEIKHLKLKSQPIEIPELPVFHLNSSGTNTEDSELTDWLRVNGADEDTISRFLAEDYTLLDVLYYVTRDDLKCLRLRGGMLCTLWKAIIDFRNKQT

Structure (SMILES) | Tm [1] [°C] | Tm [2] [°C] | Tm [3] [°C]
C[C@H]1CCCC(=O)[C@@H](C)CC/C=C/c2cc(O)cc(O)c2C(=O)O1 | 2.9 | < 2 | < 2
COc1cc(O)c2c(c1)/C=C/CC[C@H](C)C(=O)CCC[C@H](C)OC2=O | < 2 | < 2 | < 2
COC1=C2C[C@@H](C)C[C@H](OC)[C@H](O)[C@@H](C)/C=C(\C)[C@H](OC(N)=O)[C@@H](OC)/C=C\C=C(/C)C(=O)NC(=CC1=O)C2=O | < 2 | < 2 | < 2
COc1cc2c(c(OC)c1)C(=O)O[C@@H](C)CCCC(=O)[C@@H](C)CC/C=C/2 | < 2 | < 2 | < 2
C[C@@H]1C[C@H]2O[C@@H]2/C=C\C=C\C(=O)Cc2c(Cl)c(O)cc(O)c2C(=O)O1 [RADICICOL] | < 2 | < 2 | < 2
COc1cc2c(c(OC)c1)C(=O)O[C@@H](C)CCC[C@@H](O)[C@@H](C)CC/C=C/2 | < 2 | < 2 | < 2
C[C@H]1CCCC(=O)CCC/C=C/c2cc(O)cc(O)c2C(=O)O1 | 2.4 | 2.6 | < 2
